Screens (PubChem BioAssay)
This is a sample that favours compounds with a hit; in the whole collection about 3.5% have one here.
Cneo AK release – Cryptococcus neoformans cell lysis inducers, primary screen, AK release luminescence, single concentration. C. neoformans lysis, adenylate kinase release luminescence, 4 h; normalised: neutral wells 0, clomiphene wells 100. lysis activity, % at 15 µM. 0.2% of 360,000 active;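 active = mean lysis activity across replicates of at least 80%, whatever share of replicates individually reach that level; inactive = mean lysis activity below 80%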
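Assay system: C. neoformans cells. Amount: yeast cell density of 5 × 10^6 cells/mL. Technique: AK luminescence. Buffer or medium: YPD. Times: static 4 h at 37 °C with compound, 1 h detection. Dosing: single-point compound dose. Read-out: lysis from increased AK signal.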
Ecoli rRNA inh – reduced GFP signal of wild-type E. coli, primary screen, bacterial rRNA inhibitor project, GFP/RFP fluorescence, OD600, single point | E. coli WT GFP vs humanized-ribosome RFP mutants, 24 h; active compounds read low; DMSO median 0, no signal -100 | GFP signal change (wild-type ribosome), % (concentration not given with the values) | 1.6% of 350,000 active;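 active = significant combined selectivity score with lowered wild-type GFP, culture density cut under 30%, mutant RFP and density less affected; inactive = any of these conditions unmet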
ERAP1 HTS inh – human ERAP1 aminopeptidase inhibitors, primary screen, biochemical, single point, plate reader; 0.15% of 340,000 active; AID 652197, 2013; inhibition, % at 10.7 µM; Endoplasmic reticulum aminopeptidase 1 (Homo sapiens), Q9NZ08; recombinant ERAP1, Leu-AMC fluorescence, 60 min;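 active = mean replicate inhibition of at least 30%, or all replicates individually reaching that 30% level; inactive = mean below 30% and not every replicate reaching it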;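 also: 0% = neutral control wells and 100% = L-leucinethiol positive control wells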
Target sequence (Q9NZ08 whole entry, looked up): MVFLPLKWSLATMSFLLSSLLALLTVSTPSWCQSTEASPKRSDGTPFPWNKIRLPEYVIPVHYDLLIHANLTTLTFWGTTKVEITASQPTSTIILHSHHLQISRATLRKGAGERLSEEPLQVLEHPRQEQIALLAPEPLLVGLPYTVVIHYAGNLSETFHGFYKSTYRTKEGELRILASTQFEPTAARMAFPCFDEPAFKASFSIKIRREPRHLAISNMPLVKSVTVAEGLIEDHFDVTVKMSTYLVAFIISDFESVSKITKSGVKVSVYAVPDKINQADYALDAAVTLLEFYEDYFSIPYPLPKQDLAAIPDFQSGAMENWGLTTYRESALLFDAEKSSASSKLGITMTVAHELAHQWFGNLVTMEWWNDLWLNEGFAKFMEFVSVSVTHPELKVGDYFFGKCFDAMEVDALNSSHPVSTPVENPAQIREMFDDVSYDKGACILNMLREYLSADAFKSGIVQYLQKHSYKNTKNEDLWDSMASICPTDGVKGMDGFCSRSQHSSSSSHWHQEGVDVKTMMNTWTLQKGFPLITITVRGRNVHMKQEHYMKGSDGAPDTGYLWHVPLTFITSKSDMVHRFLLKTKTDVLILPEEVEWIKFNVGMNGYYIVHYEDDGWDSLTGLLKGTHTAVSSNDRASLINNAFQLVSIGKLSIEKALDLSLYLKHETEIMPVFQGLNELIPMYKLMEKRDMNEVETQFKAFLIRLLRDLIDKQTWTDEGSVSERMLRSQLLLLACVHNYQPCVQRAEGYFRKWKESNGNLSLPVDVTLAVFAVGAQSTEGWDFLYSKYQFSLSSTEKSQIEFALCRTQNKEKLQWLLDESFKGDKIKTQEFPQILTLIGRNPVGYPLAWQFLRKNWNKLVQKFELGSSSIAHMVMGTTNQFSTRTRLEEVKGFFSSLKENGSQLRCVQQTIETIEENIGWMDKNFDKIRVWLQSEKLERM
FGF22 binding – binders of human FGF22 protein, primary screen, FGF22 synaptogenesis inhibitor project, biophysical, thermal shift, single point. Fibroblast growth factor 22 (Homo sapiens), Q9HCT0. recombinant FGF22 thermal shift, SYPRO orange fluorescence; percent of sucrose octasulfate shift, DMSO zero. activity (Tm shift, normalised), % at 9.99 µM. 1.5% of 340,000 active. AID 651658, 2012;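 active = mean Tm shift, scaled 0 neutral to 100 positive control, at about 1.3% or above, every replicate too, limit read from the data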
Env fusion inh – inhibitors of HIV-1 Env-driven cell-cell fusion, primary screen, HeLa-JRFL effector, CEM21 target cells, luciferase. inhibition, % at 12.3 µM. 1.1% of 360,000 active;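 active = mean replicate inhibition score of at least 50 and every replicate individually at or above 50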;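 also: 0% = plate neutral controls and 100% = maraviroc near 300 nM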
PGC1a acetyl inh – inhibitors of PGC1a acetylation signal, primary screen, cell-based, U2OS, AlphaScreen, inhibitor mode; AlphaScreen anti-acetyl-lysine; with virally co-expressed GCN5 acetyltransferase; inhibition, % at 15.6 µM; 0.17% of 350,000 active;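 active = every replicate shows inhibition of at least 40%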;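 also: 0% = neutral control wells and 100% = positive control wells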
Starred values were filed as active, the others as inactive; ? = inconclusive; . = no result given; ! = a repeat was not active; [ ] = dose if it differs, or a comment.

SMILES | Cneo AK release | Ecoli rRNA inh | ERAP1 HTS inh | FGF22 binding | Env fusion inh | PGC1a acetyl inh
COc1ccc(NC(=O)Nc2ccc3c(c2)C(=O)N([C@@H](C)CO)C[C@@H](C)[C@H](CN(C)CC2CCCCC2)OCCCC[C@@H](C)O3)cc1 | 1.5 | 1.2 | -13.7 | . | 9.5[16.7 µM] | 1.5
COC(=O)c1cc2n(n1)CCN(Cc1ccc(F)cc1)C2=O | . | . | . | . | . | -25.6
Cc1cccc2sc(N(CCCN(C)C)C(=O)c3ccc(S(=O)(=O)N4CCc5ccccc5C4)cc3)nc12 | -0.5 | -10.3 | -0.5 | 0.1 | -0.8 | .
CCCC(=O)NC(c1ccco1)c1cc(Cl)c2cccnc2c1O (stereo unspecified) | 7.7 | . | . | . | . | 11.8
Cc1cc(C(=O)N2CCN(c3ccc([N+](=O)[O-])cc3)CC2)co1 | -2.4 | -7.6 | 3.0 | 0.4 | -4.3 | -3.6
C[C@H](CO)N1C[C@H](C)[C@H](CN(C)S(C)(=O)=O)Oc2ccc(NC(=O)Cn3cnnn3)cc2C1=O | -0.4 | 1.8 | . | -0.2 | -4.6[16.7 µM] | 9.2
COc1ccc(NC(=O)Cn2nnc(C(=O)Nc3ccccc3C)c2N)cc1 | . | 11.7 | -3.6 | 43.5* | -11.7 | -3.3
Cc1cc2c(sc3c(C)ccc(C)c32)c(C)n1 | 3.0 | -34.8* | -1.2 | -0.1 | -11.1 | 2.3
COC(=O)C1=C(C)NC(=S)NC1c1ccc(Br)cc1 (stereo unspecified) | . | -8.6 | 3.1 | -0.1 | 0.7 | .
COC(=O)c1sccc1NC(=O)c1cnc2cc(C)nn2c1C | . | 11.8 | 6.6 | 42.9* | -2.0 | 0.4
C[C@@H]1COc2cc(N3CCCCC3)ccc2S(=O)(=O)N1 | . | 14.4 | -2.0 | 0.1 | -4.9 | .
COC(=O)C1=C(CS(=O)(=O)c2ccc(OC)c(OC)c2)NC(=O)NC1c1ccc(O)c(OC)c1 (stereo unspecified) | -0.6 | -7.9 | 0.6 | -0.2 | -6.9 | 2.1
COc1ccc([C@@H]2CC=C(C(=O)O)[C@H](c3cccc(Cl)c3)N2S(=O)(=O)c2ccc(Cl)cc2)cc1 | -1.4 | -39.1 | 3.4 | . | 9.4 | .
Cc1nc(N)nc(N/N=C/c2c(F)cccc2Cl)n1 | 0.7 | 6.6 | 0.6 | -0.2 | -16.5 | 1.3
O=C(C[C@H]1C[C@H]2c3cc(NC(=O)c4ccc5c(c4)OCO5)ccc3O[C@H]2[C@H](CO)O1)NCc1ccc(Oc2ccccc2)cc1 | 5.4 | -0.2 | 1.7 | 0.3 | 73.1*[16.7 µM] | 6.2
CCN(CC)c1ccc(/C=C(\C#N)C(N)=S)cc1 | . | -22.5* | . | -0.1 | 3.4 | 3.4
Cc1ccccc1C(=O)N/N=C/c1ccsc1C | 3.9 | -2.2 | 0.7 | 0.0 | . | 1.0
CC1([N+](=O)[O-])COC(c2cccc3ccccc23)OC1 (stereo unspecified) | 1.9 | -21.9* | 0.5 | . | -15.0 | -0.5
Cc1cccn2c(=O)c3cc(C(=O)NCCCOC(C)C)sc3nc12 | -0.5 | 9.2 | -16.7 | -0.1 | -2.2 | -6.3
CN(c1ccccc1)S(=O)(=O)c1cccc(NC(=O)CCN2C(=O)C3CCCCC3C2=O)c1 (stereo unspecified) | 6.5 | -29.0* | -4.9 | -0.1 | 32.2 | -1.2
S=c1[nH]nc(NCCCN2CCOCC2)s1 | . | 10.6 | 86.5* | 0.0 | -1.9 | .
COc1ccc(NC(=O)C2Cc3c(-c4ccccc4Oc4ccccc4)ccnc3O2)cn1 (stereo unspecified) | 0.5 | -23.1 | -2.4 | -0.1 | 24.9 | .
CC(C)CC#Cc1ccc2c(c1)O[C@H](CN(C)C(=O)c1cccc(F)c1)[C@H](C)CN([C@@H](C)CO)S2(=O)=O | 55.7 | 3.8 | -2.5 | 0.1 | 10.7[16.7 µM] | 11.9
O=c1c2ccccc2nc2c3ccccc3ncn12 | -1.6 | 8.1 | -3.2 | 0.1 | . | 13.9
Cc1cc(NC(=O)COC(=O)CSCc2ccc(Cl)c(Cl)c2)no1 | -2.6 | -22.4* | 3.9 | 0.1 | . | .
SMILES | Cneo AK release | Ecoli rRNA inh | ERAP1 HTS inh | FGF22 binding | Env fusion inh | PGC1a acetyl inh
COCCNC(=O)c1ccc(-c2cn[nH]c2)c2ccoc12 | -1.0 | 14.5 | 0.7 | -0.2 | 27.7 | 8.0
C[C@H](CO)N1C[C@H](C)[C@@H](CN(C)C(=O)Nc2ccc(C(F)(F)F)cc2)OCCCC[C@H](C)Oc2ccc(NC(=O)c3ccccc3)cc2C1=O | -0.9 | -1.1 | -2.1 | 0.9 | 61.0*[16.7 µM] | .
CCN(CC)c1ccc2nc3ccc(N)cc3[n+](-c3ccccc3)c2c1 | -5.7 | 0.5 | 2.3 | -1.0 | 71.6* | -28.7
N=C1SCC(=O)N1c1ncc(Cc2ccc(F)cc2)s1 | 15.4 | -47.5* | 7.8 | -0.1 | 3.8 | 9.0
CCN(c1ccc(NC(=O)COC(=O)c2ccc(C)s2)cc1)C(C)C | 2.7 | -27.2* | 7.1 | 43.1* | ? | 0.1
CCC(=O)c1cn(CC(=O)NCC2CCCO2)c2ccccc12 (stereo unspecified) | 0.7 | . | . | . | -68.8 | .
CC(C)CNC(=O)C1(C)CCCCCN1C(=O)c1cccnc1 (stereo unspecified) | -4.7 | 6.4 | 2.6 | 0.1 | -4.6 | -8.6
C[C@@H]1CCCCO[C@H](CN(C)Cc2ccncc2)[C@@H](C)CN([C@H](C)CO)C(=O)c2cc(N(C)C)ccc2O1 | 109.5* | 9.3 | 1.8 | -0.6 | -19.8 | -8.2
Cc1[nH]nc2c1C(c1ccc3c(c1)OCO3)N(Cc1ccccc1)C2=O (stereo unspecified) | . | -10.4 | -1.9 | . | -37.7 | .
COc1ccc(CN(C)C[C@@H]2OCCCC[C@H](C)Oc3ccc(N(C)C)cc3C(=O)N([C@H](C)CO)C[C@@H]2C)cc1 | 94.1* | -1.5 | 1.7 | -0.4 | 3.7[16.7 µM] | 1.1
Nc1c2ccccc2nc2ccccc12 | -0.1 | -43.2*! | 60.6* | 0.0 | -75.7 | 12.4
O=C(COC(=O)/C=C/c1ccc(OC(F)F)cc1)NC1CCCCCC1 | -1.1 | -18.1* | -1.1 | 42.6 | -5.4 | 3.1
CC(C)c1csc2nc3n(c(=O)c12)CCCCC3 | 1.2 | -33.0* | -2.8 | 0.2 | -6.8 | -7.5
CN(Cc1ccc(F)cc1)C(=O)CCc1nnc(-c2ccccc2)o1 | . | -4.5 | 0.4 | -0.1 | -21.6 | -0.6
Cc1ccc(C)c(C(=O)CN2C(=O)c3ccccc3S2(=O)=O)c1 | 0.6 | . | . | . | . | 5.9
CCN(CC)CCNC(=O)c1ccc(NC(=O)c2ccc(-n3cncn3)c([N+](=O)[O-])c2)cc1 | . | -3.1 | 99.6* | 0.4 | -3.1 | .
FC(F)(F)COc1nc(OCC(F)(F)F)nc(N2CCN(c3ccccc3)CC2)n1 | 11.9 | . | . | . | . | -2.1
CN(c1ccc(F)cc1)S(=O)(=O)c1ccc(Cl)c(C(=O)OCC(=O)NC2CC2)c1 | 3.0 | -3.2 | -1.4 | -0.1 | -2.8 | 2.1
COCCNC(=O)C[C@@H]1C[C@H]2c3cc(N(C)C)ccc3O[C@H]2[C@@H](CO)O1 | 0.5 | 5.8 | -2.0 | -0.6 | 65.4*[16.7 µM] | 11.4
